This is an account of results in the RNAGym collection of RNA variant scans (doi:10.1126/science.aae0568).

Fewer inactive variants are shown than the library holds.

To fix the notation:
B1: tRNA (parent)
chain: GUUCCGUUGGCGUAAUGGUAACGCGUCUCCCUCCUAAGGAGAAGACUGCGGGUUCGAGUCCCGUACGGAACG

In the series the parent is B1. The experiment in a line: yeast fitness relative to wild type (ratio to wild type); higher = fitter; tRNA-Arg(CCU), competitive growth, 37 C, YPD. Put shortly:
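Variants of the tRNA-Arg(CCU) gene, chemically synthesised with a 3% per-site mutation rate at 69 sites, were placed at the native genomic locus in Saccharomyces cerevisiae. The pooled strains were competed in YPD at 37°C for 24 hours in six parallel replicates. Gene amplicons from the start population and from each end population were read by 100-nucleotide paired-end sequencing. Darwinian fitness relative to wild type came from changes in genotype frequencies; genotypes needed ≥ 100 starting reads, and estimates < 0.5 were set to 0.5.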
On to G12A A40C G58C U59C G63A, for which the yeast fitness is at most 0.5.

As for G12C A20C C27G A45G C66A, the yeast fitness is at most 0.5.

With G12A A15G G25C C30G G67C, the yeast fitness is at most 0.5.

For G12A U19C A21U A45U G50A G68C A69U, the yeast fitness was at most 0.5.

As for G12A A20G A21G C22G, the yeast fitness is at most 0.5.

In the case of G12C C27U A69U, the yeast fitness stood at 0.599.

For G12A U26A C46U, the yeast fitness worked out at 0.543.

As for G12A C34U A37U G41A G50C, the yeast fitness stood at 0.561.

Take G12A C24A A36U: the yeast fitness turned out to be 0.666.

Consider G12A G67C, for which the yeast fitness was 0.848.

For the variant G12A G67U, the yeast fitness was 0.797.

Turning to G12A C30U A40U C49A G56A A57U, the yeast fitness is at most 0.5.

As to G12A C31U, the yeast fitness was found to be 0.919.

Consider G12A C61G C62A A70G, for which the yeast fitness was at most 0.5.

Regarding G12A U16A U64G, the yeast fitness was at most 0.5.

As to G12A U13C U26C G51A, the yeast fitness was at most 0.5.

As for G12A G51A C61A, the yeast fitness was at most 0.5.

Regarding G12A C33U A36C G51C A57U, the yeast fitness is at most 0.5.

With G12A A43U A45C U54C G67C, the yeast fitness was 0.525.

Turning to G12A C49U G58A, the yeast fitness is 0.7.

Turning to G12C A15U C24A U54A C62U A65G G68A, the yeast fitness is at most 0.5.

On to G12C C27A A37G C49U, for which the yeast fitness is at most 0.5.

Take G12C C22A: the yeast fitness turned out to be 1.

With G12A U32C A43C A65U, the yeast fitness is at most 0.5.

Take G12C A20U C22G G50A: the yeast fitness was at most 0.5.

Consider G12A G51A, for which the yeast fitness was found to be 0.883.

Take G12A G51C: the yeast fitness came to 0.662.

As to G12A A14G A15G C27U G38A G68C, the yeast fitness is at most 0.5.

Take G12A C33U A36C: the yeast fitness worked out at 0.563.

In the case of G12C A14G C22U U54C C61U, the yeast fitness is at most 0.5.

With G12A A65U, the yeast fitness worked out at 0.861.

Regarding G12A A65G, the yeast fitness was found to be 0.98.

For G12A C30G U59A, the yeast fitness was at most 0.5.

On to G12A C24G A40C A43C C46U C62A, for which the yeast fitness is at most 0.5.

For the variant G12A U19G A20G U35C A40U, the yeast fitness is at most 0.5.

With G12A C29A A65U, the yeast fitness is at most 0.5.

For G12A A43U A45C, the yeast fitness was at most 0.5.

G12A C24G A40C A43C C46U C49U G68C A69U: the yeast fitness is at most 0.5.

Consider G12A G18C C29U, for which the yeast fitness came to 0.599.

Turning to G12A C24U C49G G56C G58A, the yeast fitness is at most 0.5.

On to G12A A20C C24G U54A C60G C66U, for which the yeast fitness is at most 0.5.

With G12A C24G A40C A43C C46U G56A G68C A69U, the yeast fitness is at most 0.5.

With G12A A20U A42C, the yeast fitness came to 0.692.

For G12C A14C A20U A21U C33A G48A C62U, the yeast fitness is at most 0.5.

In the case of G12A C30A C31G U54G, the yeast fitness was at most 0.5.

Consider G12C A14C U26C A40G C66U A69U, for which the yeast fitness came to 0.598.

Consider G12A A43U A45C G50C C60U, for which the yeast fitness was at most 0.5.

Take G12C A14G G25A G41C C61U G67A: the yeast fitness is 0.573.

As to G12A C29U U35A G44C C61A, the yeast fitness is at most 0.5.

Take G12A U13A A14G A21G C33U: the yeast fitness was at most 0.5.

For the variant G12A C22A C24A A65U, the yeast fitness was at most 0.5.

Turning to G12C A20C U32A C33G, the yeast fitness came to 0.536.

G12A G25C C60U A69C: the yeast fitness is at most 0.5.

Turning to G12A A42C G50C, the yeast fitness was at most 0.5.

With G12A A15U C33A A36U C62U, the yeast fitness was at most 0.5.

Turning to G12A A15U C24G G63C, the yeast fitness was at most 0.5.

On to G12A C31U U53A U54G G58C C62U, for which the yeast fitness stood at 0.635.

For the variant G12A C33U C46A C55G, the yeast fitness was at most 0.5.

Regarding G12A G41A G50A, the yeast fitness was at most 0.5.

As to G12C C24U G48C G68A A69C, the yeast fitness is at most 0.5.

On to G12A G38A U54C, for which the yeast fitness was at most 0.5.

For the variant G12C A45U C61G, the yeast fitness was 0.528.

G12A C22G C24A G38A: the yeast fitness is at most 0.5.

For the variant G12A G25A G52A, the yeast fitness was 0.583.

On to G12A C24U G41A, for which the yeast fitness was determined as 0.544.

Consider G12A C55A A65C, for which the yeast fitness was at most 0.5.

Turning to G12C A36C, the yeast fitness worked out at 0.518.

Turning to G12A A57C, the yeast fitness came to 0.618.

On to G12A C46U C62U, for which the yeast fitness worked out at 0.732.

As for G12A A15U C22A U26A C33G G38C G41C A43C U47G G67C, the yeast fitness was at most 0.5.

Take G12C C24G: the yeast fitness was 0.622.

As for G12A A21G A40U, the yeast fitness came out at 0.564.

With G12A A15U C24U G44C G52C A69U, the yeast fitness was at most 0.5.

Regarding G12A G52C C55U A65U, the yeast fitness was at most 0.5.

Consider G12A A15C C46G G58C C61A, for which the yeast fitness is at most 0.5.

Take G12A G48C U54A: the yeast fitness amounted to 0.59.

With G12C C22U U32C, the yeast fitness turned out to be 0.692.

Take G12A A20U G23C U32C A69G: the yeast fitness was at most 0.5.

Turning to G12A A20G U26C C31G C33U A42U G67C, the yeast fitness is at most 0.5.

As to G12A U16A, the yeast fitness was found to be 0.974.

Take G12C C22U A43C G68C: the yeast fitness amounted to 0.556.

On to G12A G23C, for which the yeast fitness amounted to 0.733.

Turning to G12A U28C, the yeast fitness was 1.06.
